Source: ChEMBL document CHEMBL4411280, “Synthesis, structure activity relationship and in vitro anti-influenza virus activity of novel polyphenol-pentacyclic triterpene conjugates” (Eur J Med Chem, 2019)
Activity calls are given as the source filed them. The calls are words filed in the database; no cut-off is given here.

How the values were obtained:
MDCK = test: Cytotoxicity against MDCK cells at 50 uM after 40 hrs by CellTiter-Glo assay; format: cell-based, Canis lupus familiaris; conditions: dog
In short: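 Single-concentration toxicity screen at 50 μM final on MDCK cells for 40 h, read by CellTiter-Glo. 0.5% DMSO final as negative control. Triplicate experiments, standard deviations shown.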

Influenza A virus [1] = test: Antiviral activity against Influenza A virus A/WSN/33/H1N1 infected in MDCK cells assessed as reduction in virus-induced cytopathic effect after 40 hrs by CellTiter-Glo assay; format: functional, organism-based; conditions: A/WSN/33/H1N1, MDCK
In short: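 MDCK cells seeded overnight, infected with influenza A/WSN/33 (H1N1) at MOI 0.1. Kept in DMEM with 1% FBS, test compound, TPCK-treated trypsin and 1% final DMSO for 40 h. Cell viability read by CellTiter-Glo luminescence. IC50 taken from dose-response.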

Influenza A virus [2] = test: Antiviral activity against Influenza A virus A/WSN/33/H1N1 infected in MDCK cells assessed as reduction in virus-induced cytopathic effect at 50 uM after 40 hrs by CellTiter-Glo assay; format: functional, organism-based
In short: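 Single-concentration screen at 50 μM final. MDCK cells infected with A/WSN/33 (H1N1) at MOI 0.1 in DMEM/1% FBS with TPCK-trypsin for 40 h, viability by CellTiter-Glo. 0.5% DMSO final as negative control, oseltamivir as positive control. Triplicate experiments, standard deviations shown.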

[3] = Cytotoxicity against MDCK cells after 40 hrs by CellTiter-Glo assay; format: cell-based, Canis lupus familiaris; conditions: dog
In short: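 MDCK cells grown overnight in medium with 1% FBS, then exposed to increasing compound concentrations for 40 h. Viability measured by CellTiter-Glo luminescence, and CC50 derived from it.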

Structure (SMILES)	Activity (MDCK)	further results
C[C@H]1[C@H](C)CC[C@]2(C(=O)NCCNC(=O)c3ccc(OCc4ccccc4)cc3)CC[C@]3(C)C(=CC[C@@H]4[C@@]5(C)CC[C@H](O)C(C)(C)[C@@H]5CC[C@]43C)[C@H]12	Non-Toxic	
CC1(C)CC[C@]2(C(=O)NCCNC(=O)/C=C/c3ccc(O)cc3)[C@H](O)C[C@]3(C)C(=CC[C@@H]4[C@@]5(C)CC[C@H](O)C(C)(C)[C@@H]5CC[C@]43C)[C@@H]2C1	Non-Toxic	
CC1(C)CC[C@]2(C(=O)NCCNC(=O)c3ccccc3O)[C@H](O)C[C@]3(C)C(=CC[C@@H]4[C@@]5(C)CC[C@H](O)C(C)(C)[C@@H]5CC[C@]43C)[C@@H]2C1	Non-Toxic	IC50 (Influenza A virus [1]): 5.84 µM; Activity (Influenza A virus [2]): Active; CC50 at 40 h [3]: > 100 µM
C=C(C)[C@@H]1CC[C@]2(C(=O)NCCNC(=O)c3ccccc3O)CC[C@]3(C)[C@H](CC[C@@H]4[C@@]5(C)CC[C@H](O)C(C)(C)[C@@H]5CC[C@]43C)[C@@H]12	Non-Toxic	IC50 (Influenza A virus [1]): 9.55 µM; Activity (Influenza A virus [2]): Active; CC50 at 40 h [3]: > 100 µM
C[C@H]1[C@H](C)CC[C@]2(C(=O)NCCNC(=O)/C=C/c3ccc(O)cc3)CC[C@]3(C)C(=CC[C@@H]4[C@@]5(C)CC[C@H](O)C(C)(C)[C@@H]5CC[C@]43C)[C@H]12	Non-Toxic	
CC1(C)CC[C@]2(C(=O)NCCNC(=O)c3ccc(OCc4ccccc4)cc3)CC[C@]3(C)C(=CC[C@@H]4[C@@]5(C)CC[C@H](O)C(C)(C)[C@@H]5CC[C@]43C)[C@@H]2C1	Non-Toxic	
CC1(C)CC[C@]2(C(=O)NCCNC(=O)/C=C/c3ccc(O)cc3)CC[C@]3(C)C(=CC[C@@H]4[C@@]5(C)CC[C@H](O)C(C)(C)[C@@H]5CC[C@]43C)[C@@H]2C1	Non-Toxic	
C=C(C)[C@@H]1CC[C@]2(C(=O)NCCNC(=O)c3cc(OCc4ccccc4)cc(OCc4ccccc4)c3)CC[C@]3(C)[C@H](CC[C@@H]4[C@@]5(C)CC[C@H](O)C(C)(C)[C@@H]5CC[C@]43C)[C@@H]12	Non-Toxic	
C=C(C)[C@@H]1CC[C@]2(C(=O)NCCNC(=O)/C=C/c3ccccc3)CC[C@]3(C)[C@H](CC[C@@H]4[C@@]5(C)CC[C@H](O)C(C)(C)[C@@H]5CC[C@]43C)[C@@H]12	Non-Toxic	
CC1(C)CC[C@]2(C(=O)NCCNC(=O)c3ccc(OCc4ccccc4)cc3)[C@H](O)C[C@]3(C)C(=CC[C@@H]4[C@@]5(C)CC[C@H](O)C(C)(C)[C@@H]5CC[C@]43C)[C@@H]2C1	Non-Toxic	
CC1(C)CC[C@]2(C(=O)NCCNC(=O)c3cc(O)c(O)c(O)c3)CC[C@]3(C)C(=CC[C@@H]4[C@@]5(C)CC[C@H](O)C(C)(C)[C@@H]5CC[C@]43C)[C@@H]2C1	Toxic	
CC1(C)CC[C@]2(C(=O)NCCNC(=O)c3ccc(O)cc3)CC[C@]3(C)C(=CC[C@@H]4[C@@]5(C)CC[C@H](O)C(C)(C)[C@@H]5CC[C@]43C)[C@@H]2C1	Non-Toxic	
CC1(C)CC[C@]2(C(=O)NCCNC(=O)c3cc(OCc4ccccc4)cc(OCc4ccccc4)c3)CC[C@]3(C)C(=CC[C@@H]4[C@@]5(C)CC[C@H](O)C(C)(C)[C@@H]5CC[C@]43C)[C@@H]2C1	Non-Toxic	
C=C(C)[C@@H]1CC[C@]2(C(=O)NCCNC(=O)c3ccc(OCc4ccccc4)cc3)CC[C@]3(C)[C@H](CC[C@@H]4[C@@]5(C)CC[C@H](O)C(C)(C)[C@@H]5CC[C@]43C)[C@@H]12	Non-Toxic	
CC1(C)CC[C@]2(C(=O)NCCNC(=O)/C=C/c3ccccc3)CC[C@]3(C)C(=CC[C@@H]4[C@@]5(C)CC[C@H](O)C(C)(C)[C@@H]5CC[C@]43C)[C@@H]2C1	Toxic	
C=C(C)[C@@H]1CC[C@]2(C(=O)NCCNC(=O)c3ccc(O)cc3)CC[C@]3(C)[C@H](CC[C@@H]4[C@@]5(C)CC[C@H](O)C(C)(C)[C@@H]5CC[C@]43C)[C@@H]12	Toxic	
CC1(C)CC[C@]2(C(=O)NCCNC(=O)c3cc(O)cc(O)c3)[C@H](O)C[C@]3(C)C(=CC[C@@H]4[C@@]5(C)CC[C@H](O)C(C)(C)[C@@H]5CC[C@]43C)[C@@H]2C1	Toxic	
C[C@H]1[C@H](C)CC[C@]2(C(=O)NCCNC(=O)c3cc(O)c(O)c(O)c3)CC[C@]3(C)C(=CC[C@@H]4[C@@]5(C)CC[C@H](O)C(C)(C)[C@@H]5CC[C@]43C)[C@H]12	Toxic	
C[C@H]1[C@H](C)CC[C@]2(C(=O)NCCNC(=O)c3cc(OCc4ccccc4)c(OCc4ccccc4)c(OCc4ccccc4)c3)CC[C@]3(C)C(=CC[C@@H]4[C@@]5(C)CC[C@H](O)C(C)(C)[C@@H]5CC[C@]43C)[C@H]12	Non-Toxic	IC50 (Influenza A virus [1]): 32.9 µM; Activity (Influenza A virus [2]): Active; CC50 at 40 h [3]: > 100 µM

Structure (SMILES)	Activity (MDCK)	further results
CCOC(=O)C1=C[C@@H](OC(CC)CC)[C@H](NC(C)=O)[C@@H](N)C1 [OSELTAMIVIR]		IC50 (Influenza A virus [1]): 16.5 µM; CC50 at 40 h [3]: > 200 µM
CC1(C)CC[C@]2(C(=O)NCCNC(=O)c3ccc(O)cc3O)CC[C@]3(C)C(=CC[C@@H]4[C@@]5(C)CC[C@H](O)C(C)(C)[C@@H]5CC[C@]43C)[C@@H]2C1	Toxic	
C[C@H]1[C@H](C)CC[C@]2(C(=O)NCCNC(=O)c3ccc(O)cc3)CC[C@]3(C)C(=CC[C@@H]4[C@@]5(C)CC[C@H](O)C(C)(C)[C@@H]5CC[C@]43C)[C@H]12	Toxic	
C=C(C)[C@@H]1CC[C@]2(C(=O)NCCNC(=O)c3ccc(O)cc3O)CC[C@]3(C)[C@H](CC[C@@H]4[C@@]5(C)CC[C@H](O)C(C)(C)[C@@H]5CC[C@]43C)[C@@H]12	Toxic	
C=C(C)[C@@H]1CC[C@]2(C(=O)NCCNC(=O)c3cc(O)cc(O)c3)CC[C@]3(C)[C@H](CC[C@@H]4[C@@]5(C)CC[C@H](O)C(C)(C)[C@@H]5CC[C@]43C)[C@@H]12	Toxic	
C[C@H]1[C@H](C)CC[C@]2(C(=O)NCCNC(=O)c3cc(O)cc(O)c3)CC[C@]3(C)C(=CC[C@@H]4[C@@]5(C)CC[C@H](O)C(C)(C)[C@@H]5CC[C@]43C)[C@H]12	Toxic	
CC1(C)CC[C@]2(C(=O)NCCNC(=O)c3cc(O)c(O)c(O)c3)[C@H](O)C[C@]3(C)C(=CC[C@@H]4[C@@]5(C)CC[C@H](O)C(C)(C)[C@@H]5CC[C@]43C)[C@@H]2C1	Toxic	
C[C@H]1[C@H](C)CC[C@]2(C(=O)NCCNC(=O)c3cc(OCc4ccccc4)cc(OCc4ccccc4)c3)CC[C@]3(C)C(=CC[C@@H]4[C@@]5(C)CC[C@H](O)C(C)(C)[C@@H]5CC[C@]43C)[C@H]12	Non-Toxic	
CC1(C)CC[C@]2(C(=O)NCCNC(=O)c3ccc(O)cc3)[C@H](O)C[C@]3(C)C(=CC[C@@H]4[C@@]5(C)CC[C@H](O)C(C)(C)[C@@H]5CC[C@]43C)[C@@H]2C1	Toxic	
CC1(C)CC[C@]2(C(=O)NCCNC(=O)c3cc(OCc4ccccc4)cc(OCc4ccccc4)c3)[C@H](O)C[C@]3(C)C(=CC[C@@H]4[C@@]5(C)CC[C@H](O)C(C)(C)[C@@H]5CC[C@]43C)[C@@H]2C1	Non-Toxic	
C=C(C)[C@@H]1CC[C@]2(C(=O)NCCNC(=O)c3cc(OCc4ccccc4)c(OCc4ccccc4)c(OCc4ccccc4)c3)CC[C@]3(C)[C@H](CC[C@@H]4[C@@]5(C)CC[C@H](O)C(C)(C)[C@@H]5CC[C@]43C)[C@@H]12	Non-Toxic	
CC1(C)CC[C@]2(C(=O)NCCNC(=O)c3ccc(O)cc3O)[C@H](O)C[C@]3(C)C(=CC[C@@H]4[C@@]5(C)CC[C@H](O)C(C)(C)[C@@H]5CC[C@]43C)[C@@H]2C1	Toxic	
CC1(C)CC[C@]2(C(=O)NCCNC(=O)c3cc(OCc4ccccc4)c(OCc4ccccc4)c(OCc4ccccc4)c3)[C@H](O)C[C@]3(C)C(=CC[C@@H]4[C@@]5(C)CC[C@H](O)C(C)(C)[C@@H]5CC[C@]43C)[C@@H]2C1	Non-Toxic	Activity (Influenza A virus [2]): Active
C=C(C)[C@@H]1CC[C@]2(C(=O)NCCNC(=O)c3cc(O)c(O)c(O)c3)CC[C@]3(C)[C@H](CC[C@@H]4[C@@]5(C)CC[C@H](O)C(C)(C)[C@@H]5CC[C@]43C)[C@@H]12	Toxic	Activity (Influenza A virus [2]): Active
C[C@H]1[C@H](C)CC[C@]2(C(=O)NCCNC(=O)c3ccc(O)cc3O)CC[C@]3(C)C(=CC[C@@H]4[C@@]5(C)CC[C@H](O)C(C)(C)[C@@H]5CC[C@]43C)[C@H]12	Toxic	
CC1(C)CC[C@]2(C(=O)NCCNC(=O)c3cc(OCc4ccccc4)c(OCc4ccccc4)c(OCc4ccccc4)c3)CC[C@]3(C)C(=CC[C@@H]4[C@@]5(C)CC[C@H](O)C(C)(C)[C@@H]5CC[C@]43C)[C@@H]2C1	Non-Toxic	Activity (Influenza A virus [2]): Active
CC1(C)CC[C@]2(C(=O)NCCNC(=O)c3cc(O)cc(O)c3)CC[C@]3(C)C(=CC[C@@H]4[C@@]5(C)CC[C@H](O)C(C)(C)[C@@H]5CC[C@]43C)[C@@H]2C1	Toxic	
CC1(C)CC[C@]2(C(=O)NCCNC(=O)/C=C/c3ccccc3)[C@H](O)C[C@]3(C)C(=CC[C@@H]4[C@@]5(C)CC[C@H](O)C(C)(C)[C@@H]5CC[C@]43C)[C@@H]2C1	Toxic	
